# According to ChEMBL document CHEMBL1629663, “Postantibiotic effects of telavancin against 16 gram-positive organisms” (Antimicrob Agents Chemother, 2009):
# How the values were obtained:
# Type in all cases: functional
# Staphylococcus aureus [1] = experiment: Antimicrobial activity against heterogenous vancomycin-intermediate-, methicillin-resistant Staphylococcus aureus 873 assessed as time required to induce sub-MIC effect at 0.4 times MIC […] by plate counting method
# Summary of the method: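 SME, viable plate count method: no prior drug exposure. About 5 × 10^6 CFU/ml in Mueller-Hinton broth at 35°C received 0.2, 0.3 or 0.4× MIC, alongside a drug-free tube. Counts were taken at the start, then every 2 h until McFarland no. 1 turbidity, as log10 CFU/ml against time. Two separate experiments, each with a new inoculum.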
# Staphylococcus aureus [2] = experiment: Antimicrobial activity against heterogenous vancomycin-intermediate-, methicillin-resistant Staphylococcus aureus 873 assessed as post-antibiotic effect at 10 times MIC pre-exposed to Telavancin for 1 hr by plate counting method
# Summary of the method: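 Viable plate count method in Mueller-Hinton broth. Direct colony suspension inoculum of about 5 × 10^6 CFU/ml was exposed to 10× MIC for 1 h at 35°C in a shaking water bath, then diluted 1:1,000 to remove drug. Counts were taken before exposure, at 0 h, then every 2 h until McFarland no. 1 turbidity. PAE = T − C, the time to a 1 log10 rise versus an unexposed growth control.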
# Staphylococcus aureus [3] = experiment: Antimicrobial activity against vancomycin-susceptible-, methicillin-resistant Staphylococcus aureus ATCC 33591 assessed as time required to induce post antibiotic sub-MIC effect at 0.2 times MIC pre-exposed to Telavancin […] by plate counting method
# Summary of the method: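 After 1 h preexposure to 10× MIC at 35°C and 1:1,000 dilution, cultures were split, and drug was re-added to final 0.2, 0.3 or 0.4× MIC, with a drug-free tube. Viable counts were taken every 2 h until McFarland 1 turbidity. Duration was derived from log10 CFU/ml versus time curves. Two experiments were run, each with a new inoculum.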
# Staphylococcus aureus [4] = experiment: Antimicrobial activity against vancomycin-intermediate-, methicillin-resistant Staphylococcus aureus 770 by microdilution method
# Streptococcus agalactiae = experiment: Antimicrobial activity against Streptococcus agalactiae HMC 5 assessed as time required to induce post antibiotic sub-MIC effect at 0.4 times MIC […] by plate counting method
# Summary of the method: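 Mueller-Hinton broth cultures of about 5 × 10^6 CFU/ml were pre-exposed to telavancin at 10× MIC for 1 h at 35°C, then diluted 1:1,000. Telavancin was re-added to final 0.2, 0.3 or 0.4× MIC, alongside a drug-free tube. Viable counts were taken before exposure, after dilution, then every 2 h until McFarland no. 1 turbidity. Duration comes from log10 CFU/ml-versus-time plots; two separate experiments with fresh inocula.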
smiles,measurement,setting,value
CCCCCCCCCCNCCN[C@@]1(C)C[C@H](O[C@H]2[C@H](Oc3c4cc5cc3Oc3ccc(cc3Cl)[C@@H](O)[C@@H](NC(=O)[C@@H](CC(C)C)NC)C(=O)N[C@@H](CC(N)=O)C(=O)N[C@H]5C(=O)N[C@H]3C(=O)N[C@H](C(=O)N[C@H](C(=O)O)c5cc(O)c(CNCP(=O)(O)O)c(O)c5-c5cc3ccc5O)[C@H](O)c3ccc(c(Cl)c3)O4)O[C@H](CO)[C@@H](O)[C@@H]2O)O[C@@H](C)[C@H]1O [TELAVANCIN],PAE,Staphylococcus aureus [1],1 h
same,PAE,Staphylococcus aureus [2],1.2 h
same,PAE,Staphylococcus aureus [3],7.7 h
same,MIC,Staphylococcus aureus [4],0.25 mg/L
same,PAE,Streptococcus agalactiae,> 10.7 h
